# Assay outcomes (PubChem)
# 697 NFkB inh: inhibitors of the PMA/ionomycin-induced NF-kB reporter in 697 B cells | inhibition, % at 4 µM | 697 B-cell NF-kB luciferase reporter, 16 h | 330,000 compounds, 0.33% hits; in the data active = inhibition above about 35%
# aDG glyco act: alpha-DG glycosylation activation; activation, % at 10 µM; Pro5-aDG cells, alpha-DG glycosylation AlphaScreen (IIH6); 0% Pro5, 100% B10-LARGE cell signal; 360,000 compounds, 0.22% hits; AID 624168;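 active = activation of at least 8% versus controls, or a plate z-score of at least 8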;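 note: Pro5 are CHO cells carrying HIG-tagged alpha-DG that lacks glycosylation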
# Jurkat NFkB inh: lowers PMA/ionomycin-induced NF-kB signal in Jurkat cells | 330,000 compounds, 0.53% hits | inhibition, % at 4 µM | PMA/ionomycin-induced NF-kB luciferase reporter, luminescence; in the data active = inhibition above about 50%
# MPTP block: inhibitors of mitochondrial permeability transition pore. isolated mouse mitochondria, Ca2+ swelling absorbance, 30 min. inhibition, % at 10 µM. 360,000 compounds, 1.4% hits. AID 602449;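 active = inhibition of 50% or more, scaled per plate between neutral and stimulator controls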
# NR2E3 ag-1: agonists of human nuclear receptor NR2E3. 320,000 compounds, 0.12% hits. GST-NR2E3/biotin-RetCOR TR-FRET, 1536-well. Q9Y5X4. inhibition of corepressor binding, % at 4.78 µM;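 active = percent inhibition above the cutoff of mean plus 3 SD of all tested compounds, set per screening campaign, cut at about 20% in these data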
# Target sequence (Q9Y5X4 whole entry, looked up): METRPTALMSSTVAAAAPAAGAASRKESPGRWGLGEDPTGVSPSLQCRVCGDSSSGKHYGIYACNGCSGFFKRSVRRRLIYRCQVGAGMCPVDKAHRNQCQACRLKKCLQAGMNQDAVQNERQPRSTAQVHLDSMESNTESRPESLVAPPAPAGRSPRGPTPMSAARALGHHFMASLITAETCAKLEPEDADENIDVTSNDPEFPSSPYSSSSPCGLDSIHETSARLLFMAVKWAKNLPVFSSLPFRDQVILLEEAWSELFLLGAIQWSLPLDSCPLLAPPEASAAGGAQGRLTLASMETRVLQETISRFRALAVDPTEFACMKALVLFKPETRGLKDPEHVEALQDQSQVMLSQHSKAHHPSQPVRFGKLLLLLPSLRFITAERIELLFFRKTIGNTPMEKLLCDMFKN
#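 Material: NR2E3–RetCOR corepressor complex | Quantity: 1.35 nM GST-tagged NR2E3 final | Schedule: 5 h at 4 °C | Replication: Singlicate compound wells | Reagent: RetCOR corepressor, biotinylated, 7 nM | Controls: Biotin wells as high control, 0.6% DMSO wells as low control | Signal: TR-FRET, Eu(K)-anti-GST donor, streptavidin-D2 acceptor, ex 340, em 617/671 nm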
# NR2E3 ag-2: activates human NR2E3 receptor. AID 602229. CHO-S Gal4-NCOR/VP16-NR2E3 two-hybrid, luciferase. 360,000 compounds, 0.35% hits. inhibition of corepressor binding, % at 3.98 µM. Q9Y5X4;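 active = inhibition above the mean of all tested compounds plus 3 SD, cut at about 70% in these data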;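 note: higher means lower luciferase signal from less NR2E3 corepressor binding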
# NR2E3 ag confirm: NR2E3 agonism confirmed in two-hybrid assay. shares compounds with NR2E3 ag-2. inhibition, % at 3.98 µM. AID 624378. CHO-S mammalian two-hybrid NR2E3-NCOR, luciferase luminescence. 2,300 compounds, 51% hits;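 active = average inhibition above a cutoff equal to the mean inhibition of all tested compounds plus one SD, cut at about 70% in these data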
# GAL4-VP16 luc: reduces GAL4-VP16 reporter signal in NR2E3 counterscreen. shares compounds with NR2E3 ag-2. 2,300 compounds, 29% hits. inhibition, % at 3.98 µM. CHO-S GAL4-VP16 luciferase reporter, luminescence;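 active = mean inhibition above a cutoff equal to the average over all tested compounds plus one standard deviation, cut at about 70% in these data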;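 note: luciferase from a UAS reporter driven by GAL4-VP16 transactivation; higher means less reporter light so more repression of VP16 activity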
# Rh123 counter: mitochondrial membrane potential, counter-screen. shares compounds with MPTP block. isolated mitochondria, Rhodamine 123 fluorescence. inhibition, % at 10 µM. 5,000 compounds, 78% hits. AID 624504; in the data active = inhibition above about 22%
# MPTP swell DR: MPTP inhibition, dose response swelling confirmation | AID 651561 | 780 compounds, 58% hits | IC50, µM | isolated mitochondria swelling, absorbance | shares compounds with MPTP block; in the data active = IC50 below about 20 µM
# MPTP counter DR: counter-screen for mitochondrial permeability transition pore inhibitors, dose response; shares compounds with MPTP block; isolated mitochondria counterscreen, fluorescence read-out; IC50, µM; 780 compounds, 49% hits; in the data active = IC50 below about 80 µM
# aDG conf: alpha-DG glycosylation activation, confirmation | shares compounds with aDG glyco act | Pro5-aDG cells, IIH6 AlphaLISA; scaled to LARGE-overexpressing B10 cells as 100% | activation, % at 10 µM (by protocol) | 600 compounds, 17% hits | AID 651671;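 active = activation of at least 7% in one or more replicates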;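 note: cells exposed to compound for two days before detection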
# Numbers stand for hits; 0 = inactive; - = no result given. This is a sample that favours compounds with a hit; in the whole collection about 2.4% have one here.
SMILES,697 NFkB inh,aDG glyco act,Jurkat NFkB inh,MPTP block,NR2E3 ag-1,NR2E3 ag-2,Rh123 counter,others
Cc1ccccc1N1C(=O)NC(=O)/C(=C\c2ccc3c(c2)CCCN3Cc2ccccc2)C1=O,0,0,0,0,0,0,-,
CCc1nnc(NS(=O)(=O)c2ccc(N=Cc3c(O)n(-c4ccc(Cl)cc4)c(=O)[nH]c3=O)cc2)s1,0,0,0,0,0,0,-,
COC(=O)C1=C(c2cccc(C#N)c2)C[C@@H]2CC[C@H]1N2C(=O)N1CCCCC1,0,0,0,0,0,0,-,
COc1ccccc1/C=C1\C(=O)NC(=S)N(c2ccccc2)C1=O,0,0,0,0,0,0,-,
O=C(c1ccc(Cl)cc1)C1CCCN(Cc2cccc3ncccc23)C1 (stereo not drawn),0,0,0,96.6,0,0,72.2,
COc1ccc(N2C(=O)NC(=O)/C(=C\c3ccc([N+](=O)[O-])s3)C2=O)cc1,0,0,0,55.5,0,0,0,
CC(=O)N(C)CC#CCN1CCCC(CO)C1 (stereo not drawn),0,0,0,0,0,0,-,
Cc1cc(C)n(-c2ccc(NN=C(C#N)C#N)cc2)n1,0,0,0,84.4,0,0,89.7,
Cc1ccc2c(c1)C1CN(C)CCC1N2C(=O)Nc1cccc(Cl)c1 (stereo not drawn),0,0,0,94.4,0,0,91.0,
COc1cc(C2SCC(=O)Nc3c2c(=O)[nH]n3C2CCCCCC2)cc(OC)c1OC (stereo not drawn),0,0,0,0,0,0,-,
O=C(c1ccc(C(F)(F)F)cc1)C1CCCN(Cc2ccncc2)C1 (stereo not drawn),0,0,0,85.7,0,0,47.8,
O=C1NC(=O)N(c2ccccc2)C(=O)/C1=C/c1ccc(Sc2ccccc2)o1,-,0,-,51.1,0,0,42.5,
CCN(CC)CCNC(=O)c1c(O)c2ccccc2n(Cc2ccccc2)c1=O,0,0,0,0,0,0,-,
C=CCn1c(O)c(C(C)=Nc2ccc(N(CC)CC)cc2)c(=O)[nH]c1=O,0,0,0,0,0,0,-,
Cc1ncc(CN2CCCC(C(=O)c3ccc(C(C)(C)C)cc3)C2)s1 (stereo not drawn),0,0,0,75.0,0,0,73.1,
CCC(=NCCc1c[nH]c2ccccc12)c1c(O)n(C)c(=O)n(C)c1=O,0,5.0,0,69.9,0,73.1,58.6,NR2E3 ag confirm=86.6;GAL4-VP16 luc=77.2;aDG conf=0
COc1ccc(CC(=O)C2C(=O)N(C)c3ccccc32)cc1OC (stereo not drawn),-,0,-,0,-,0,-,
CN1CCC(O)(c2ccccc2)C(C(=O)c2ccccc2)C1 (stereo not drawn),0,0,0,54.6,0,0,0,MPTP swell DR=0;MPTP counter DR=0
CCOc1ccc(NC(=O)CCNC(=O)N2C[C@H]3C[C@@H](C2)c2cccc(=O)n2C3)cc1,0,0,0,0,0,0,-,
CC1=C2[C@H]3OC(=O)[C@@H](C)[C@@H]3CC[C@@]2(C)C=CC1=O,0,0,0,0,0,0,-,
Cc1cc(=O)oc2cc(OCC(=O)N3C[C@H]4C[C@@H](C3)c3cccc(=O)n3C4)ccc12,0,0,0,0,0,0,-,
CCC(=Nc1ccc(OC)cc1OC)c1c(O)n(C)c(=O)n(C)c1=O,0,0,0,0,0,0,-,
CCN1C(=O)/C(=C/c2ccc(N(CC)CC)cc2OC)C(=O)NC1=S,0,0,0,65.8,0,0,0,
CCN(CC)CCCNC(=O)c1c(O)c2ccccc2n(Cc2ccccc2)c1=O,0,0,0,78.9,0,0,0,MPTP swell DR=16.3;MPTP counter DR=0
O=C(Nc1ccc(Cl)cc1)Nc1nccs1,0,0,0,85.6,0,0,88.6,
SMILES,697 NFkB inh,aDG glyco act,Jurkat NFkB inh,MPTP block,NR2E3 ag-1,NR2E3 ag-2,Rh123 counter,others
CC1C(c2cccs2)=[N+]([O-])C(C)(C(=O)c2cccs2)N1O (stereo not drawn),0,0,0,0,0,0,-,
CCC(=C(c1ccc(O)cc1)c1ccc(OCCN(C)C)cc1)c1ccccc1,-,0,-,0,-,0,-,MPTP swell DR=0;MPTP counter DR=0
CCN(CC)CCN=C(C)c1c(O)n(-c2ccccc2OC)c(=O)[nH]c1=O,0,0,0,0,0,0,-,
CCC(=Nc1cccc(C(F)(F)F)c1)c1c(O)n(C)c(=O)n(C)c1=O,0,0,0,79.6,0,0,0,MPTP swell DR=9.01;MPTP counter DR=14.3
C=CCn1c(O)c(C(CC)=Nc2ccc(N(CC)CC)cc2)c(=O)[nH]c1=O,0,0,0,74.6,0,0,29.0,
CC1CN(C(=O)CCC(=O)N2CCC3(CC2)OCCO3)c2cc(Cl)ccc2O1 (stereo not drawn),0,0,0,0,0,0,-,
O=C(CCCc1ccccc1)NCCc1cnc[nH]1,0,0,0,0,0,0,-,
COc1ccc(-c2ccc3c(c2)CN(C(=S)NCCc2ccccc2)Cc2cnnn2-3)cc1,-,0,-,0,-,0,-,
CCN(CC)S(=O)(=O)c1ccc(NN=C(C#N)C#N)cc1,0,0,0,102.6,0,0,80.3,
COCCNCCOc1ccc(C(C)(C)c2ccccc2)cc1,0,0,0,77.5,0,0,0,MPTP swell DR=7.74;MPTP counter DR=0
Oc1cc(Cl)ccc1Oc1ccc(Cl)cc1Cl,0,0,0,91.9,0,0,98.9,
Cc1ccc(N=Cc2c(O)n(C)c(=O)n(C)c2=O)cc1,0,0,0,0,0,0,-,
CCCCC1(CCCC)C(=O)NC(=Nc2cccc(C)c2)NC1=O,0,0,0,91.9,0,0,92.6,
CC1(C)C(=O)CC[C@@]2(C)C1=CCC1C2CC[C@]2(C)C(=O)CCC12 (stereo partly drawn),0,0,0,59.4,-,0,0,MPTP swell DR=6.31;MPTP counter DR=13.2
O=C(Nc1nccs1)C(Cl)(Cl)Cl,0,0,0,0,0,0,-,
O=C1NC(=S)NC(=O)C1=Cc1ccc2c(c1)CCN2CCCCl,0,0,0,60.3,0,0,0,
CCC(=O)c1ccc(OC(=O)N(C)c2ccccc2)cc1,0,0,0,0,0,0,-,
